Assay results of several laboratories.
Lines come from different studies, so protocols differ.
BCHE: Cholinesterase (BCHE, Equus caballus, UniProt P81908)
CYP2B6: Cytochrome P450 2B6 (CYP2B6, Homo sapiens, UniProt P20813)
PTPN11: Tyrosine-protein phosphatase non-receptor type 11 (PTPN11, Homo sapiens, UniProt Q06124)
PTGS1: Prostaglandin G/H synthase 1 (PTGS1, Ovis aries, UniProt P05979)
PTPN9: Tyrosine-protein phosphatase non-receptor type 9 (PTPN9, Homo sapiens, UniProt P43378)
DRD1: D(1A) dopamine receptor (DRD1, Homo sapiens, UniProt P21728)
SIRT3: NAD-dependent protein deacetylase sirtuin-3, mitochondrial (SIRT3, Homo sapiens, UniProt Q9NTG7)
NTRK2: BDNF/NT-3 growth factors receptor (NTRK2, Homo sapiens, UniProt Q16620)

With `O=S1(=O)CCN(c2nccc(NCc3ccccc3)n2)CC1` the IC50 was greater than 100 µM (BCHE; enzyme activity, inhibitor).
`C=CC(=O)Nc1cc(Nc2nccc(Nc3cc(Cl)c(F)cc3C(C)(C)O)n2)c(OC)cc1N1CC[C@@H](N(C)C)C1` gave an IC50 of greater than 30 µM (CYP2B6; enzyme activity, inhibitor; human, liver microsomes).
For `c1ccc(CNc2ccnc(N3CCNCC3)n2)cc1`, the IC50 was greater than 100 µM (BCHE; enzyme activity, inhibitor).
With `CCOC(F)(F)c1nnc2cnc(-c3cnc(OCC(F)(F)F)c(F)c3)cn12` the IC50 was 0.145 µM (Sodium channel protein type 8 subunit alpha (Scn8a, Mus musculus, UniProt Q9WTU3); ion current, inhibitor, patch clamp).
With `O=C1Nc2ccccc2/C1=C1/Nc2ccccc2/C1=N\O` the IC50 was 1 µM (Ribosomal protein S6 kinase alpha-3, N-terminal kinase domain (RPS6KA3, Homo sapiens, UniProt P51812); enzyme activity, inhibitor, FP).
`O=Cc1ccc2[nH]ncc2c1` gave an IC50 of roughly 350 µM (Ribosomal protein S6 kinase alpha-3 (RPS6KA3, Homo sapiens, UniProt P51812, C436V); enzyme activity, inhibitor).
`O=C(O)/C=C/c1ccc(-c2ccc(F)cc2)c(Cl)c1` has an IC50 of 2.11 µM (PTPN11; enzyme activity, inhibitor, fluorescence).
The IC50 of `COc1ccc(Nc2c(-c3ccc(S(C)(=O)=O)cc3)nc3cccc(C)n23)cc1` is reported as 21.1 µM (PTGS1; enzyme activity, inhibitor, fluorescence).
The IC50 of `CCCC[C@H](NC(=O)[C@H](C)c1c(C)[nH]c2ccc(O)cc12)c1ncc(-c2cc3ccccc3nc2OC)[nH]1` is reported as 2.69 µM (Prostaglandin E2 receptor EP1 subtype (PTGER1, Homo sapiens, UniProt P34995); enzyme activity).
The IC50 of `COc1ccc(COc2c(OC)ccc3c2C[C@@H](C(=O)O)N(c2nc4ccc(C#N)cc4o2)C3)cn1` is reported as 0.046 µM (Type-2 angiotensin II receptor (AGTR2, Homo sapiens, UniProt P50052); cell-free assay, TR-FRET).
`N[C@@H](Cc1ccccc1)C(=O)N[C@@H](Cc1ccccc1)C(=O)N[C@@H](CC(=O)O)C(=O)O` has an IC50 of 114 µM (PTPN11; enzyme activity, inhibitor, absorbance; pH 7.4).
For `N[C@@H](Cc1ccc(C(F)(F)P(=O)(O)O)cc1)C(=O)O`, the IC50 was 11500 µM (PTPN9; enzyme activity, inhibitor, absorbance).
For `Cc1c(Br)cc(NC(=O)NS(=O)(=O)O)cc1Br`, the IC50 was greater than 10 µM (PTPN9; enzyme activity, inhibitor, absorbance).
For `Oc1cc2c(cc1OCC(F)F)CCN1Cc3c(c(Br)cc(O)c3OCC(F)F)C[C@@H]21`, the IC50 was 0.23 µM (DRD1; cAMP, antagonist, TR-FRET).
For `Cc1cc(Nc2cc(CN3CCOCC3)c3nc(C)c(Cc4ccc(Cl)cc4F)n3n2)n[nH]1`, the IC50 was 0.299 µM (Mitogen-activated protein kinase kinase kinase 9 (MAP3K9, Homo sapiens, UniProt P80192); enzyme activity, inhibitor, TR-FRET).
For `CCCCCCCCCCCCNC(=S)NCCCC[C@H](NS(C)(=O)=O)C(=O)N[C@H](C)C(=O)N[C@@H](CCCNC(=N)N)C(=O)N1CCOCC1`, the IC50 was 55 µM (SIRT3; enzyme activity, inhibitor).
The IC50 of `CC(C)(C)n1nc(-c2cnc3cc(OC4CC4)ccc3c2)c(C(N)=O)c1N` is reported as greater than 10 µM (Calcium/calmodulin-dependent protein kinase type 1D (CAMK1D, Homo sapiens, UniProt Q8IU85); cell-free assay).
`O=C(O)C(=O)CC(=O)c1cccc(N(Cc2ccccc2)Cc2ccccc2)c1` has an IC50 of 85 µM (PTPN11; enzyme activity, inhibitor, absorbance; pH 7).
`CNC(=O)c1cc(Oc2ccc(NC(=O)Nc3cc(C(C)(C)C)nn3-c3ccc4ncccc4c3)c(F)c2)ccn1` has an IC50 of 0.012 µM (Mitogen-activated protein kinase kinase kinase 20 (MAP3K20, Homo sapiens, UniProt Q9NYL2); enzyme activity, inhibitor, mass spectrometry).
For `Cc1cccc2nc(-c3ccc(S(C)(=O)=O)cc3)c(Nc3ccccc3)n12`, the IC50 was 24.6 µM (PTGS1; enzyme activity, inhibitor, fluorescence).
The IC50 of `Cc1cc2c(F)c(Oc3ncnn4cc(OC[C@@H](C)O)c(C)c34)ccc2[nH]1` is reported as 5.95 µM (CYP2B6; enzyme activity, inhibitor, fluorescence; 15 min).
For `CSc1ccc(/C=C2/C(C)=C(CC(=O)O)c3cc(F)ccc32)cc1`, the IC50 was greater than 100 µM (cGMP-inhibited 3',5'-cyclic phosphodiesterase 3B (PDE3B, Homo sapiens, UniProt Q13370); enzyme activity, inhibitor).
`C[C@@H](N)COc1ccc(-c2cnc3ccc(N[C@H](C)c4cccc(F)c4)nn23)cc1` gave an IC50 of 0.0055 µM (NTRK2; enzyme activity, inhibitor).
`CCCCCCCCCCCCNC(=S)NCCCC[C@H](NC(C)=O)C(=O)N[C@@H](C)C(=O)N[C@@H](CCCNC(=N)N)C(N)=O` gave an IC50 of 2.2 µM (SIRT3; enzyme activity, inhibitor).
The IC50 of `Cc1cnc(-c2ccc(-c3ccc(NC(=O)Nc4c(F)cc(F)cc4F)cc3F)c3c2C(=O)NC3)[nH]1` is reported as 0.0065 µM (NTRK2; enzyme activity, inhibitor).
The IC50 of `CCc1cc(/C(C)=N/OCc2ccc(C3CCCCC3)c(C(F)(F)F)c2)ccc1CN1CC(C(=O)O)C1` is reported as greater than 0.6 µM (CYP2B6; enzyme activity, inhibitor; human, liver microsomes; 20 min).
`Cc1ccc(NC(=O)c2ccc(C)c(C(F)(F)F)c2)cc1C#Cc1nn(C2CCC(O)CC2)c2ncnc(N)c12` (centres unmarked) has an IC50 of 0.899 µM (NTRK2; enzyme activity, inhibitor, radiometric).
The IC50 of `O=C(NCCc1ccc(OP(=O)(O)O)c(OP(=O)(O)O)c1)OCC1c2ccccc2-c2ccccc21` is reported as 32.4 µM (Signal transducer and activator of transcription 5A, SH2 (Homo sapiens, UniProt P42229); ligand displacement, FP).
`FC(F)(F)c1ccc(CN2CCN(c3nccc(NCc4ccccc4)n3)CC2)cc1` has an IC50 of greater than 100 µM (BCHE; enzyme activity, inhibitor).
With `CC1=C[C@@]2(C[C@H](C)[C@H]3CC=C(CO)C(=O)[C@@H]3O2)OC1=O` the IC50 was 48.2 µM (PTPN11; enzyme activity, inhibitor).
With `CC1Cc2ccccc2N1C(=O)NCCCCN(C)[C@@H]1Cc2cccc3[nH]c(=O)n(c23)C1` (mixture of isomers) the IC50 was greater than 10 µM (DRD1; ligand displacement, radioligand).
For `CC(=O)N1CCN(c2nccc(NCc3ccccc3)n2)CC1`, the IC50 was greater than 100 µM (BCHE; enzyme activity, inhibitor).
The IC50 of `CN1CCN(c2ccc(Nc3ncc4cc(C#N)c(=O)n(C5CCCC5)c4n3)cc2)CC1` is reported as 0.38 µM (Ribosomal protein S6 kinase alpha-3 (RPS6KA3, Homo sapiens, UniProt P51812); enzyme activity, inhibitor).
With `O=C(NO)c1ccc(CN(c2cnccn2)c2cnccn2)cc1` the IC50 was greater than 10 µM (SIRT3; enzyme activity, inhibitor, fluorescence).
`CC(=O)N1C[C@@H](CCN2CCC(c3c[nH]c4cc(Cl)ccc34)CC2)c2ccccc21` gave an IC50 of 0.242 µM (Sodium-dependent serotonin transporter (SLC6A4, Homo sapiens, UniProt P31645); ligand displacement, radioligand; cell membranes).
